# Columns and labels:
# [1] = Mouse pharmacokinetics, single sc or iv dose, plasma LC-MS; format: in vivo; conditions: for AUC∞: plasma LC-MS
# [2] = Healthy volunteers, single-dose arm, sc; format: in vivo; conditions: human; for half-life: t½
# Method in brief: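 Double-blind single abdominal sc injection at 0.1, 0.5, 1, 3 or 5 mg versus placebo. Cohorts of six or eight subjects; the 0.1 mg cohort had 4 active and 2 placebo. Serial blood sampling to 48 h post-dose. Plasma assayed by validated bioanalytical method. Noncompartmental analysis: Cmax, tmax, t½, AUC (linear trapezoidal to last quantifiable concentration), AUC∞, CL/F. AEs recorded.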
# [3] = both, plasma, sc, 0.1 mg, single 0.1 mg sc, mean (SD), n=4
# [4] = both, plasma, sc, 0.5 mg, single 0.5 mg sc, mean (SD), n=4
# [5] = both, plasma, sc, 1 mg, single 1.0 mg sc, mean (SD), n=6
# [6] = both, plasma, sc, 3 mg, single 3.0 mg sc, median, n=6
# [7] = both, plasma, sc, 5 mg, single 5.0 mg sc, mean (SD), n=6
# [8] = single 0.1 mg sc, geometric mean, n=4
# [9] = single 0.1 mg sc, mean (SD), n=4
# [10] = single 0.5 mg sc, geometric mean, n=2
# [11] = single 0.5 mg sc, geometric mean, n=4
# [12] = single 1.0 mg sc, geometric mean, n=6
# [13] = single 3.0 mg sc, mean (SD), n=6
# [14] = single 5.0 mg sc, geometric mean, n=6
# [15] = single 5.0 mg sc, mean (SD), n=6
smiles,measurement,setting,value
CCCC[C@H](NC(C)=O)C(=O)N[C@H]1CCC(=O)NC[C@@H](C(=O)N[C@@H](Cc2c[nH]c3ccccc23)C(N)=O)NC(=O)[C@H](CCCNC(=N)N)NC(=O)[C@@H](Cc2ccccc2)NC(=O)[C@H](Cc2c[nH]cn2)NC1=O [PL8177],F (bioavailability),[1]; 1 mg/kg sc versus iv,0.63
same,t½,[1]; single 1 mg/kg iv,12 min
same,AUC∞,[1]; single 1 mg/kg iv,753 ng·h/mL
same,Cmax,[1]; single 1 mg/kg sc,703 ng/mL
same,tmax,[1]; single 1 mg/kg sc,4.98 min
same,t½,[1]; single 1 mg/kg sc,15.6 min
same,AUC∞,[1]; single 1 mg/kg sc,476 ng·h/mL
same,Cmax,[1]; single 3 mg/kg sc,2440 ng/mL
same,tmax,[1]; single 3 mg/kg sc,15 min
same,t½,[1]; single 3 mg/kg sc,30 min
same,AUC∞,[1]; single 3 mg/kg sc,1727 ng·h/mL
same,AUC(0-t),"[2]; both, plasma, sc, 0.1 mg",2.7 ng·h/mL
same,tmax,"[2]; both, plasma, sc, 0.1 mg",36 min
same,AUC(0-inf),[2]; [3],3.5 ng·h/mL
same,CL/F,"[2]; both, plasma, sc, 0.1 mg, CL/F, single 0.1 mg sc, mean (SD), n=4",29.8 L/h
same,Cmax,"[2]; both, plasma, sc, 0.1 mg, Cmax, single 0.1 mg sc, mean (SD), n=4",2.3 ng/mL
same,Vd/F,"[2]; both, plasma, sc, 0.1 mg, Vd/F, single 0.1 mg sc, mean (SD), n=4",36.1 L
same,half-life,[2]; [3],54 min
same,AUC(0-t),"[2]; both, plasma, sc, 0.5 mg",19.9 ng·h/mL
same,tmax,"[2]; both, plasma, sc, 0.5 mg",30 min
same,AUC(0-inf),[2]; [4],22.4 ng·h/mL
same,CL/F,"[2]; both, plasma, sc, 0.5 mg, CL/F, single 0.5 mg sc, mean (SD), n=4",28.6 L/h
same,Cmax,"[2]; both, plasma, sc, 0.5 mg, Cmax, single 0.5 mg sc, mean (SD), n=4",8.2 ng/mL
same,Vd/F,"[2]; both, plasma, sc, 0.5 mg, Vd/F, single 0.5 mg sc, mean (SD), n=2",74.4 L
same,half-life,[2]; [4],168 min
same,AUC(0-t),"[2]; both, plasma, sc, 1 mg",40.3 ng·h/mL
same,tmax,"[2]; both, plasma, sc, 1 mg",36 min
same,AUC(0-inf),[2]; [5],46.2 ng·h/mL
same,CL/F,"[2]; both, plasma, sc, 1 mg, CL/F, single 1.0 mg sc, mean (SD), n=6",22.9 L/h
same,Cmax,"[2]; both, plasma, sc, 1 mg, Cmax, single 1.0 mg sc, mean (SD), n=6",17.4 ng/mL
same,Vd/F,"[2]; both, plasma, sc, 1 mg, Vd/F, single 1.0 mg sc, mean (SD), n=3",173 L
same,Vd/F,"[2]; both, plasma, sc, 1 mg, Vd/F, single 1.0 mg sc, median, n=3",186 L
same,half-life,[2]; [5],402 min
same,AUC(0-t),"[2]; both, plasma, sc, 3 mg",137 ng·h/mL
same,AUC(0-inf),[2]; [6],163 ng·h/mL
same,CL/F,"[2]; both, plasma, sc, 3 mg, CL/F, single 3.0 mg sc, mean (SD), n=6",19.3 L/h
same,CL/F,"[2]; both, plasma, sc, 3 mg, CL/F, single 3.0 mg sc, median, n=6",18.4 L/h
same,Cmax,"[2]; both, plasma, sc, 3 mg, Cmax, single 3.0 mg sc, median, n=6",49.1 ng/mL
same,Vd/F,"[2]; both, plasma, sc, 3 mg, Vd/F, single 3.0 mg sc, mean (SD), n=4",375 L
same,Vd/F,"[2]; both, plasma, sc, 3 mg, Vd/F, single 3.0 mg sc, median, n=4",394 L
same,half-life,"[2]; both, plasma, sc, 3 mg, single 3.0 mg sc, geometric mean, n=6",912 min
same,half-life,"[2]; both, plasma, sc, 3 mg, single 3.0 mg sc, mean (SD), n=6",1170 min
same,half-life,[2]; [6],738 min
same,AUC(0-t),"[2]; both, plasma, sc, 5 mg",226 ng·h/mL
same,tmax,"[2]; both, plasma, sc, 5 mg",48 min
same,AUC(0-inf),[2]; [7],240 ng·h/mL
same,CL/F,"[2]; both, plasma, sc, 5 mg, CL/F, single 5.0 mg sc, mean (SD), n=6",21.3 L/h
same,Cmax,"[2]; both, plasma, sc, 5 mg, Cmax, single 5.0 mg sc, mean (SD), n=6",87.8 ng/mL
same,Vd/F,"[2]; both, plasma, sc, 5 mg, Vd/F, single 5.0 mg sc, mean (SD), n=6",502 L
same,half-life,[2]; [7],978 min
same,Median time for last measurable concentration,[2]; 0.1-mg dose,2 h
same,Median time for last measurable concentration,[2]; 0.5-mg dose,6 h
same,Median time for last measurable concentration,[2]; 1-mg dose,16 h
same,Median time for last measurable concentration,[2]; 3-mg dose,30 h
same,Median time for last measurable concentration,[2]; 5-mg dose,48 h
same,AUC0–t,[2]; [8],2.6 ng·h/mL
same,AUC∞,[2]; [8],3.4 ng·h/mL
same,AUC∞/dose,[2]; [8],34.2 ng·h/mL/mg
same,CL/F,[2]; [8],29.2 L/h
same,Cmax,[2]; [8],2.2 ng/mL
same,Cmax/dose,[2]; [8],22.1 ng/mL/mg
same,t½,[2]; [8],48 min
same,AUC∞/dose,[2]; [9],34.9 (7.82) ng·h/mL/mg
same,Cmax/dose,[2]; [9],23.4 (10.1) ng/mL/mg
same,AUC0–t,"[2]; single 0.1 mg sc, median, n=4",2.6 ng·h/mL
same,AUC∞,"[2]; single 0.1 mg sc, median, n=4",3.5 ng·h/mL
same,AUC∞/dose,"[2]; single 0.1 mg sc, median, n=4",35.3 ng·h/mL/mg
same,CL/F,"[2]; single 0.1 mg sc, median, n=4",28.5 L/h
same,Cmax,"[2]; single 0.1 mg sc, median, n=4",1.9 ng/mL
same,Cmax/dose,"[2]; single 0.1 mg sc, median, n=4",18.9 ng/mL/mg
same,Vd/F,"[2]; single 0.1 mg sc, median, n=4",36.6 L
same,t½,"[2]; single 0.1 mg sc, median, n=4",48 min
same,AUC∞/dose,[2]; [10],50.4 ng·h/mL/mg
same,Vd/F,[2]; [10],74.1 L
same,AUC0–t,[2]; [11],16.8 ng·h/mL
same,AUC∞,[2]; [11],19.4 ng·h/mL
same,CL/F,[2]; [11],25.8 L/h
same,Cmax,[2]; [11],7.6 ng/mL
same,Cmax/dose,[2]; [11],15.3 ng/mL/mg
same,t½,[2]; [11],156 min
same,AUC∞/dose,"[2]; single 0.5 mg sc, mean (SD), n=2",59.9 (45.8) ng·h/mL/mg
same,Cmax/dose,"[2]; single 0.5 mg sc, mean (SD), n=4",16.4 (7.5) ng/mL/mg
same,AUC∞/dose,"[2]; single 0.5 mg sc, median, n=2",59.9 ng·h/mL/mg
same,Vd/F,"[2]; single 0.5 mg sc, median, n=2",74.4 L
same,AUC0–t,"[2]; single 0.5 mg sc, median, n=4",13.3 ng·h/mL
same,AUC∞,"[2]; single 0.5 mg sc, median, n=4",15 ng·h/mL
same,CL/F,"[2]; single 0.5 mg sc, median, n=4",33.6 L/h
same,Cmax,"[2]; single 0.5 mg sc, median, n=4",7.2 ng/mL
same,Cmax/dose,"[2]; single 0.5 mg sc, median, n=4",14.3 ng/mL/mg
same,t½,"[2]; single 0.5 mg sc, median, n=4",156 min
same,AUC∞/dose,"[2]; single 1.0 mg sc, geometric mean, n=3",35.4 ng·h/mL/mg
same,AUC0–t,[2]; [12],39.4 ng·h/mL
same,AUC∞,[2]; [12],44.9 ng·h/mL
same,CL/F,[2]; [12],22.3 L/h
same,Cmax,[2]; [12],16.7 ng/mL
same,Cmax/dose,[2]; [12],16.7 ng/mL/mg
same,t½,[2]; [12],366 min
same,AUC∞/dose,"[2]; single 1.0 mg sc, mean (SD), n=3",35.4 (1.8) ng·h/mL/mg
same,Cmax/dose,"[2]; single 1.0 mg sc, mean (SD), n=6",17.4 (5.0) ng/mL/mg
same,AUC∞/dose,"[2]; single 1.0 mg sc, median, n=3",34.5 ng·h/mL/mg
same,AUC0–t,"[2]; single 1.0 mg sc, median, n=6",39.2 ng·h/mL
same,AUC∞,"[2]; single 1.0 mg sc, median, n=6",45.5 ng·h/mL
same,CL/F,"[2]; single 1.0 mg sc, median, n=6",22.7 L/h
same,Cmax,"[2]; single 1.0 mg sc, median, n=6",18.3 ng/mL
same,Cmax/dose,"[2]; single 1.0 mg sc, median, n=6",18.3 ng/mL/mg
same,t½,"[2]; single 1.0 mg sc, median, n=6",360 min
same,AUC∞/dose,"[2]; single 3.0 mg sc, geometric mean, n=4",50.9 ng·h/mL/mg
same,Cmax/dose,"[2]; single 3.0 mg sc, geometric mean, n=6",17.8 ng/mL/mg
same,AUC∞/dose,"[2]; single 3.0 mg sc, mean (SD), n=4",51.3 (7.7) ng·h/mL/mg
same,AUC0–t,[2]; [13],138 (18.9) ng·h/mL
same,AUC∞,[2]; [13],158 (19.4) ng·h/mL
same,Cmax,[2]; [13],54.4 (11.3) ng/mL
same,Cmax/dose,[2]; [13],18.1 (3.8) ng/mL/mg
same,AUC∞/dose,"[2]; single 3.0 mg sc, median, n=4",51.1 ng·h/mL/mg
same,AUC0–t,"[2]; single 3.0 mg sc, median, n=6",138 ng·h/mL
same,Cmax/dose,"[2]; single 3.0 mg sc, median, n=6",16.4 ng/mL/mg
same,tmax,"[2]; single 3.0 mg sc, median, n=6",36 min
same,AUC0–t,[2]; [14],224 ng·h/mL
same,AUC∞,[2]; [14],237 ng·h/mL
same,AUC∞/dose,[2]; [14],47.5 ng·h/mL/mg
same,CL/F,[2]; [14],21.1 L/h
same,Cmax,[2]; [14],83.4 ng/mL
same,Cmax/dose,[2]; [14],16.7 ng/mL/mg
same,t½,[2]; [14],966 min
same,AUC∞/dose,[2]; [15],48.0 (7.4) ng·h/mL/mg
same,Cmax/dose,[2]; [15],17.6 (6.2) ng/mL/mg
same,AUC0–t,"[2]; single 5.0 mg sc, median, n=6",235 ng·h/mL
same,AUC∞,"[2]; single 5.0 mg sc, median, n=6",246 ng·h/mL
same,AUC∞/dose,"[2]; single 5.0 mg sc, median, n=6",49.2 ng·h/mL/mg
same,CL/F,"[2]; single 5.0 mg sc, median, n=6",20.3 L/h
same,Cmax,"[2]; single 5.0 mg sc, median, n=6",80.9 ng/mL
same,Cmax/dose,"[2]; single 5.0 mg sc, median, n=6",16.2 ng/mL/mg
same,Vd/F,"[2]; single 5.0 mg sc, median, n=6",496 L
same,t½,"[2]; single 5.0 mg sc, median, n=6",1040 min
same,Overall tolerability,[2]; single and multiple ascending sc doses,well tolerated
same,Time after dosing at which PL8177 was first measurable in plasma,[2]; single sc dose,15 min
same,Persistence of measurable PL8177 in plasma,"[2]; single sc dose, at higher doses",up to 48 h
same,"AEs leading to study discontinuation, serious AEs, or severe AEs",[2]; single-dose arm,no reports
same,Dose linearity for AUC∞ and Cmax,[2]; single-dose arm,inconclusive
same,Intact drug excreted in the urine,[2]; single-dose arm,≤ 1%
same,Time after dosing at which Cmax was generally reached (tmax),[2]; single-dose arm,30 to 45 min

# From publication PMC8602434 (Drugs in R&D, 2021)
